Data set [1] concerns Escherichia coli CFT073. Put plainly: Inhibition of LspA in wild type Escherichia coli CFT073 assessed as inhibition of bacterial growth. Put shortly: (§1)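 Read-out is the minimum inhibitory concentration, reported in µM.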
Data set [2] can be described thus: Growth inhibition of Staphylococcus aureus USA300.
In data set [3] the test system is Escherichia coli. Kind of data set: Inhibition of LspA in Escherichia coli CFT073imp4213 harboring outer membrane-permeable mutant assessed as inhibition of bacterial growth. Put shortly:
as §1

A short description of data set [4]: Lipophilicity, logD of the compound at pH 7.4. The conditions noted are these: buffer, pH 7.4, logD.

Values after ≈ are worked out from the molar mass of the structure shown. Starred links: 1 amine or outer side, 2 acyl side, 3 side chain; linkers in the order of their positions; H or OH if unused. Non-standard residues stand in square brackets, D forms with d. Residues, ends and D or L forms follow the SMILES beside them. Groups on a side chain read outwards from the residue. *: point of attachment. X1 = CCCCCC[C@@H](OC[C@@H](C)N[*:1])[C@@H](C)C(=O)[*:2]; Gly(cHept) = N[C@H](C(=O)O)C1CCCCCC1; NMeNva = CCC[C@H](NC)C(=O)O; X13 = N[C@H]1C[C@H](N*)C1; X14 = NCCN1CC[C@H](*)C1; Dap = NC[C@H](N)C(=O)O; CO = O=C([*:1])[*:2]; X11 = NCCCC*

As usually defined, the logD is lipophilicity at a set pH, counting ionised and neutral species. On to `CCC[C@H]1C(=O)N[C@@H](C2CCCCCC2)C(=O)N[C@@H](CN)C(=O)N[C@@H]([C@H](C)O)C(=O)NCC(=O)O[C@H](C[C@@H]2CC[C@@H]3CC[C@H]2C3)[C@@H](C)C(=O)N1C`, for which the values for the MIC in data set [1], in data set [2] and in data set [3] were 0.4 µM (≈ 0.288 µg/mL), 25 µM (≈ 18 µg/mL) and 0.009 µM (≈ 0.00647 µg/mL), respectively. The molecule also gave a logD in data set [4] of 3.1.
The corresponding values for `CCC[C@H]1C(=O)N[C@@H](C2CCCCCC2)C(=O)N[C@@H](CN)C(=O)N[C@@H]([C@H](C)O)C(=O)NCC(=O)O[C@H](CC2CC3(CCC3)C2)[C@@H](C)C(=O)N1C` are 0.78 µM (≈ 0.55 µg/mL), 50 µM (≈ 35.2 µg/mL), 0.009 µM (≈ 0.00634 µg/mL) and 2.9.
Consider `CCCCCCCCCC[C@H]1OC(=O)CNC(=O)[C@H]([C@H](C)O)NC(=O)[C@H](CCN)NC(=O)[C@H]([C@@H](C)CC)NC(=O)[C@H](CC(C)C)N(C)C(=O)[C@@H]1C`, for which the MIC turned out to be 25 µM (≈ 18.1 µg/mL) in data set [1], 13 µM (≈ 9.42 µg/mL) in data set [2] and 0.39 µM (≈ 0.283 µg/mL) in data set [3].
As to `CCCC(C)(C)CC[C@H]1OC(=O)CNC(=O)[C@H]([C@H](C)O)NC(=O)[C@H](CN)NC(=O)[C@H]([C@H](C)CC)NC(=O)[C@H](CC(C)C)N(C)C(=O)[C@@H]1C`, the MIC in data set [1] came to 3.1 µM (≈ 2.12 µg/mL); in data set [2], 100 µM (≈ 68.3 µg/mL); in data set [3], 0.034 µM (≈ 0.0232 µg/mL). For the same molecule, in data set [4], the logD turned out to be 3.2.
Regarding `CCCCCC[C@H]1OC[C@@H](C)NC(=O)[C@H](CNC(=O)N[C@H]2C[C@H](N)C2)NC(=O)[C@H](CN)NC(=O)[C@H](C2CCCCCC2)NC(=O)[C@H](CCC)N(C)C(=O)[C@@H]1C` (cyclo([Dap][Dap]([CO-X13])[X1][NMeNva][Gly(cHept)])), the results for the MIC in data set [1], in data set [2] and in data set [3] were 12 µM (≈ 9.34 µg/mL), 71 µM (≈ 55.2 µg/mL) and 0.39 µM (≈ 0.303 µg/mL), respectively. In data set [4], this molecule yielded a log distribution coefficient (logD) of 1.5.
For `CCCCCC[C@H]1OC(=O)CNC(=O)[C@H]([C@H](C)O)NC(=O)[C@H](CN)NC(=O)[C@H]([C@@H](C)O)NC(=O)[C@H](CC(C)C)N(C)C(=O)[C@@H]1C`, the MIC in data set [1] is above 100 µM; in data set [2], above 100 µM; in data set [3], 50 µM (≈ 32.1 µg/mL).
Regarding `CCCCCCCCCC[C@H]1OC(=O)CNC(=O)[C@H]([C@H](C)O)NC(=O)[C@H](CO)NC(=O)[C@H]([C@H](C)CC)NC(=O)[C@H](CC(C)C)N(C)C(=O)[C@@H]1C`, the MIC in data set [1] stood at 5.4 µM (≈ 3.84 µg/mL); in data set [2], 25 µM (≈ 17.8 µg/mL); in data set [3] it was 0.016 µM (≈ 0.0114 µg/mL).
`CCCCCC[C@H]1OC[C@@H](C)NC(=O)[C@H](COCCCCN)NC(=O)[C@H](CN)NC(=O)[C@H](C2CCCCCC2)NC(=O)[C@H](CCC)N(C)C(=O)[C@@H]1C` (cyclo([Dap]S(X11)[X1][NMeNva][Gly(cHept)])): the MIC was 6.3 µM (≈ 4.65 µg/mL) in data set [1], 71 µM (≈ 52.4 µg/mL) in data set [2] and 0.14 µM (≈ 0.103 µg/mL) in data set [3]. The molecule also came in with a logD in data set [4] of 1.8.
As for `CCCCCC[C@H]1OC[C@@H](C)NC(=O)[C@H](CNCCCN)NC(=O)[C@H](CN)NC(=O)[C@H](C2CCCCCC2)NC(=O)[C@H](CCC)N(C)C(=O)[C@@H]1C`, the MIC in data set [1] was found to be 3.1 µM (≈ 2.24 µg/mL); in data set [2] it was 50 µM (≈ 36.2 µg/mL); in data set [3], 0.28 µM (≈ 0.202 µg/mL). Further, in data set [4], the logD stood at 1.1.
On to `CCCCCC[C@H]1OC[C@@H](C)NC(=O)[C@H](CO[C@H]2CCN(CCN)C2)NC(=O)[C@H](CN)NC(=O)[C@H](C2CCCCCC2)NC(=O)[C@H](CCC)N(C)C(=O)[C@@H]1C` (cyclo([Dap]S(X14)[X1][NMeNva][Gly(cHept)])), for which the MIC in data set [1] was 6.3 µM (≈ 4.91 µg/mL); in data set [2], 100 µM (≈ 77.9 µg/mL); in data set [3] it was 0.2 µM (≈ 0.156 µg/mL). Besides, in data set [4], the logD was determined as 1.6.
As for `CCCCCC[C@H]1OC(=O)CNC(=O)[C@H]([C@H](C)O)NC(=O)[C@H](CN)NC(=O)[C@H]([C@@H](C)OC)NC(=O)[C@H](CC(C)C)N(C)C(=O)[C@@H]1C`, the results for the MIC in data set [1], in data set [2] and in data set [3] were above 100 µM, above 100 µM and 7.7 µM (≈ 5.06 µg/mL), respectively.
`CCCCCCCCCC[C@H]1OC(=O)CNC(=O)[C@H]([C@H](C)O)NC(=O)[C@H](Cc2c[nH]cn2)NC(=O)[C@H]([C@@H](C)CC)NC(=O)[C@H](CC(C)C)N(C)C(=O)[C@@H]1C`: the MIC in data set [1] was found to be 100 µM (≈ 76.2 µg/mL); in data set [2], 25 µM (≈ 19.1 µg/mL); in data set [3], 6.3 µM (≈ 4.8 µg/mL).
In turn, `CCC[C@H]1C(=O)N[C@@H](C2CCCCCC2)C(=O)N[C@@H](CN)C(=O)N[C@@H]([C@H](C)O)C(=O)NCC(=O)O[C@H](CC2CC3CCC2C3)[C@@H](C)C(=O)N1C` (stereo in doubt; 26) gave an MIC in data set [2] of 100 µM (≈ 70.5 µg/mL). The logD in data set [4] was found to be 2.8.
In the case of `CCCCCCCCCC[C@H]1OC(=O)CNC(=O)[C@H]([C@H](C)O)NC(=O)[C@H](CN)NC(=O)[C@H]([C@@H](C)CC)NC(=O)[C@H](CC(C)C)N(C)C(=O)[C@@H]1C`, the MIC in data set [1] came to 2.2 µM (≈ 1.56 µg/mL); in data set [2] it was 13 µM (≈ 9.24 µg/mL); in data set [3], 0.03 µM (≈ 0.0213 µg/mL).
For the molecule `CCCCCC[C@H]1OC(=O)CNC(=O)[C@H]([C@H](C)O)NC(=O)[C@H](CN)NC(=O)[C@H](C2CCCCC2)NC(=O)[C@H](CC(C)C)N(C)C(=O)[C@@H]1C`, the values for the MIC in data set [1], in data set [2] and in data set [3] were 3.1 µM (≈ 2.11 µg/mL), above 100 µM and 0.059 µM (≈ 0.0402 µg/mL), respectively.
